pIC50: −log10 of the molar value. ≈ marks a conversion by molar mass, not a printed value.

The subject of one data set is Aspergillus niger. Briefly: Antifungal activity against Aspergillus niger MTCC 8189 after 48 hrs by broth microdilution method. The format is functional. The note with it: MTCC 8189, 48 h. The method, boiled down: (§1)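 Fungi grown in Sabouraud liquid medium, inoculum 0.5–2.5 x 10^3 CFU/ml. Broth microdilution per NCCLS using twofold serial dilutions in sterile water from DMSO solutions. Incubated at 35°C for 48 h. MIC (µg/ml) was the lowest concentration with no visible growth by eye. Fluconazole as positive control. Mean ± SD of three replicates.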
In general terms: In broth dilution the organism is exposed to a series of concentrations in liquid medium.
A word on the MIC: it is the lowest concentration found to suppress growth. `O=C(c1cccnc1)N1N=C(c2ccc(O)cc2)CC1c1ccc(F)cc1` (centres undefined) gave an MIC of 25 µg/mL (≈ 69.2 µM).
The molecule `COc1ccc(C2CC(c3ccc(O)cc3)=NN2C(=O)c2cccnc2)cc1OC` (centres undefined) had an MIC of 6.5 µg/mL (≈ 16.1 µM).
Turning to `CCc1ccccc1C1CC(c2ccc(O)cc2)=NN1C(=O)c1cccnc1` (centres undefined), the MIC is 50 µg/mL (≈ 135 µM).
With `O=C(c1cccnc1)N1N=C(c2ccc(O)cc2)CC1c1ccc(OCc2ccccc2)cc1` (centres undefined), it took 12.5 µg/mL (≈ 27.8 µM) to inhibit growth (MIC).

For another data set, the system named is Staphylococcus aureus. Briefly: Antibacterial activity against Staphylococcus aureus MTCC 3160 after 24 hrs by broth microdilution method. The conditions noted are these: MTCC 3160, 24 h. The format is functional. The method, boiled down: (§2)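 Broth microdilution per NCCLS in Mueller-Hinton broth, inoculum 5 x 10^5 CFU/ml. Compounds dissolved in DMSO, twofold serial dilutions made in sterile distilled water. Incubated at 35°C for 24 h. MIC (µg/ml) taken as the lowest concentration with no visible turbidity by unaided eye. Ciprofloxacin as positive control. Three replicates, mean ± SD.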
On to `O=C(c1cccnc1)N1N=C(c2ccc(O)cc2)CC1c1ccc(F)cc1` (centres undefined), for which the MIC was determined as 12.5 µg/mL (≈ 34.6 µM).
The same measure, in the same setting: the figure for `COc1ccc(C2CC(c3ccc(O)cc3)=NN2C(=O)c2cccnc2)cc1OC` (centres undefined) is 50 µg/mL (≈ 124 µM).
Take `CCc1ccccc1C1CC(c2ccc(O)cc2)=NN1C(=O)c1cccnc1` (centres undefined): the lowest concentration to inhibit growth (MIC) was 50 µg/mL (≈ 135 µM).
On to `O=C(c1cccnc1)N1N=C(c2ccc(O)cc2)CC1c1ccc(OCc2ccccc2)cc1` (centres undefined), for which the MIC worked out at 50 µg/mL (≈ 111 µM).

The test system of another data set is Plasmodium falciparum. Briefly: Antimalarial activity against chloroquine-resistant Plasmodium falciparum RKL-9 schizont infected in RBC measured after 24 to 30 hrs hrs by giemsa staining based light microscopic method. The format is functional.
Conditions: not given
In outline: (§3)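 Asynchronous cultures synchronised to rings with 5% aqueous sorbitol, other stages removed by centrifugation; parasitemia about 1% in fresh washed RBCs. Compounds dissolved in DMSO, diluted in RPMI-1640, tested at several concentrations in triplicate; drug-free wells as control. Incubation 37°C in CO2 for 24-30 h until schizont maturation; methanol-fixed Giemsa smears counted under oil immersion; % inhibition, IC50 by probit; n=2.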
A word on the pIC50: it is the negative decadic logarithm of the IC50, by convention in mol/L. As for `O=C(c1cccnc1)N1N=C(c2ccc(O)cc2)CC1c1ccc(F)cc1` (centres undefined), the pIC50 was 5.54.
For `COc1ccc(C2CC(c3ccc(O)cc3)=NN2C(=O)c2cccnc2)cc1OC` (centres undefined), the pIC50 is 6.60.
Take `CCc1ccccc1C1CC(c2ccc(O)cc2)=NN1C(=O)c1cccnc1` (centres undefined): the pIC50 is 6.33.
The molecule `O=C(c1cccnc1)N1N=C(c2ccc(O)cc2)CC1c1ccc(OCc2ccccc2)cc1` (centres undefined) had a pIC50 of 5.59.

System in a further data set: not listed separately
Kind of data set: Inhibition of beta-hematin formation assessed as reduction in acetate buffer-initiated hemozoin formation after 18 hrs by spectrophotometric method relative to control. The conditions noted are these: concentration not given here. On the set-up: concentration or dose not given beside the values. In outline: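 Colorimetric β-hematin assay after Ncokazi and Egan. Haemin chloride in DMSO, with compounds at 0.12–5 molar equivalents to haemin and DMSO as control. Reaction started with acetate buffer pH 5.0 and run 18 h at 37°C. Pellet then washed with DMSO to remove unreacted haematin. % inhibition computed from test versus control absorbance. Duplicate determinations.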
What is called inhibition is the percentage by which the read-out fell short of the control. For the molecule `O=C(c1cccnc1)N1N=C(c2ccc(O)cc2)CC1c1ccc(F)cc1` (centres undefined), the inhibition was less than 5%.
Turning to `COc1ccc(C2CC(c3ccc(O)cc3)=NN2C(=O)c2cccnc2)cc1OC` (centres undefined), the inhibition worked out at 89%.
Regarding `CCc1ccccc1C1CC(c2ccc(O)cc2)=NN1C(=O)c1cccnc1` (centres undefined), the inhibition is 53%.
For the molecule `O=C(c1cccnc1)N1N=C(c2ccc(O)cc2)CC1c1ccc(OCc2ccccc2)cc1` (centres undefined), the inhibition was less than 5%.

System in the next data set: not listed separately
Briefly: Selectivity index, ratio of IC50 for human HepG2 cells to IC50 for chloroquine-resistant Plasmodium falciparum RKL-9 schizont infected in RBC. The format is toxicity. The conditions noted are these: read-out: Ratio IC50. In outline:
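HepG2 in RPMI 1640 with 10% FCS, 5 x 10^2 cells/well, serial dilutions (DMSO stocks) added after 1 h; 7 days at 37°C, 5% CO2; MTT 4 h, formazan in ethanol, absorbance 570 nm; IC50 by non-linear regression, one experiment in duplicate. Index = HepG2 IC50 / RKL-9 antiplasmodial IC50.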
Turning to `O=C(c1cccnc1)N1N=C(c2ccc(O)cc2)CC1c1ccc(F)cc1` (centres undefined), the selectivity ratio came out at 18.1.
In the case of `COc1ccc(C2CC(c3ccc(O)cc3)=NN2C(=O)c2cccnc2)cc1OC` (centres undefined), the selectivity ratio stood at 213.
Take `CCc1ccccc1C1CC(c2ccc(O)cc2)=NN1C(=O)c1cccnc1` (centres undefined): the selectivity ratio is 75.1.
`O=C(c1cccnc1)N1N=C(c2ccc(O)cc2)CC1c1ccc(OCc2ccccc2)cc1` (centres undefined): the selectivity ratio stood at 4.48.

The subject of a further data set is Pseudomonas aeruginosa. Kind of data set: Antibacterial activity against Pseudomonas aeruginosa MTCC 741 after 24 hrs by broth microdilution method. The format is functional. The conditions noted are these: MTCC 741, 24 h. In outline: as §2
Regarding `O=C(c1cccnc1)N1N=C(c2ccc(O)cc2)CC1c1ccc(F)cc1` (centres undefined), the MIC amounted to 12.5 µg/mL (≈ 34.6 µM).
Molecule `COc1ccc(C2CC(c3ccc(O)cc3)=NN2C(=O)c2cccnc2)cc1OC` (centres undefined) had an MIC of 25 µg/mL (≈ 62 µM).
The molecule `CCc1ccccc1C1CC(c2ccc(O)cc2)=NN1C(=O)c1cccnc1` (centres undefined) displayed an MIC of 25 µg/mL (≈ 67.3 µM).
`O=C(c1cccnc1)N1N=C(c2ccc(O)cc2)CC1c1ccc(OCc2ccccc2)cc1` (centres undefined) returned an MIC of 12.5 µg/mL (≈ 27.8 µM).

Another data set deals with Bacillus subtilis. Briefly: Antibacterial activity against Bacillus subtilis MTCC 121 after 24 hrs by broth microdilution method. The format is functional. The conditions noted are these: MTCC 121, 24 h. The method, boiled down: as §2
In turn, `O=C(c1cccnc1)N1N=C(c2ccc(O)cc2)CC1c1ccc(F)cc1` (centres undefined) returned a minimum inhibitory concentration (MIC) of 3.25 µg/mL (≈ 8.99 µM).
In turn, `COc1ccc(C2CC(c3ccc(O)cc3)=NN2C(=O)c2cccnc2)cc1OC` (centres undefined) displayed an MIC of 50 µg/mL (≈ 124 µM).
In turn, `CCc1ccccc1C1CC(c2ccc(O)cc2)=NN1C(=O)c1cccnc1` (centres undefined) registered an MIC of 50 µg/mL (≈ 135 µM).
In turn, `O=C(c1cccnc1)N1N=C(c2ccc(O)cc2)CC1c1ccc(OCc2ccccc2)cc1` (centres undefined) had an MIC of 50 µg/mL (≈ 111 µM).

The test system of the next data set is Escherichia coli. Kind of data set: Antibacterial activity against Escherichia coli MTCC 51 after 24 hrs by broth microdilution method. The note with it: MTCC 51, 24 h. The format is functional. The method, boiled down:
as §2
Turning to `O=C(c1cccnc1)N1N=C(c2ccc(O)cc2)CC1c1ccc(F)cc1` (centres undefined), the MIC stood at 6.5 µg/mL (≈ 18 µM).
Same read-out and setting: for `COc1ccc(C2CC(c3ccc(O)cc3)=NN2C(=O)c2cccnc2)cc1OC` (centres undefined) the value was 50 µg/mL (≈ 124 µM).
`CCc1ccccc1C1CC(c2ccc(O)cc2)=NN1C(=O)c1cccnc1` (centres undefined) showed an MIC of 12.5 µg/mL (≈ 33.7 µM).
On to `O=C(c1cccnc1)N1N=C(c2ccc(O)cc2)CC1c1ccc(OCc2ccccc2)cc1` (centres undefined), for which 25 µg/mL (≈ 55.6 µM) was the least that counted as inhibitory (MIC).

In a further data set the test system is HepG2. Briefly: Cytotoxicity against human HepG2 cells assessed as reduction in cell viability after 7 days by MTT assay. The format is cell-based. The note with it: HepG2, 168 h. The method, boiled down: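 HepG2 cells maintained in RPMI 1640 with 10% FCS. Seeded at 5 x 10^2 cells per well and pre-incubated 1 h at 37°C, 5% CO2. Serial dilutions from DMSO stocks added, with medium and DMSO solvent controls. Cells incubated seven days, then MTT (5 mg/ml) added for 4 h. Formazan dissolved in ethanol, A570 read. IC50 by non-linear regression of % growth against log concentration.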
For orientation: Tetrazolium assays rely on reduction of a dye to a coloured formazan, in cell work by metabolically active cells.
On to `O=C(c1cccnc1)N1N=C(c2ccc(O)cc2)CC1c1ccc(F)cc1` (centres undefined), for which the pIC50 is 4.28.
`COc1ccc(C2CC(c3ccc(O)cc3)=NN2C(=O)c2cccnc2)cc1OC` (centres undefined): the pIC50 is 4.27.
`CCc1ccccc1C1CC(c2ccc(O)cc2)=NN1C(=O)c1cccnc1` (centres undefined): the pIC50 was 4.45.
The same measure, in the same setting: the figure for `O=C(c1cccnc1)N1N=C(c2ccc(O)cc2)CC1c1ccc(OCc2ccccc2)cc1` (centres undefined) is 4.94.

A further data set has as its system Plasmodium falciparum. Briefly: Antimalarial activity against chloroquine-sensitive Plasmodium falciparum MRC-2 schizont infected in RBC measured after 24 to 30 hrs hrs by giemsa staining based light microscopic method. The format is functional.
Conditions: not given
The method, boiled down: as §3
Consider `O=C(c1cccnc1)N1N=C(c2ccc(O)cc2)CC1c1ccc(F)cc1` (centres undefined), for which the pIC50 was 5.60.
Same read-out and setting: the figure for `COc1ccc(C2CC(c3ccc(O)cc3)=NN2C(=O)c2cccnc2)cc1OC` (centres undefined) is 7.52; for `CCc1ccccc1C1CC(c2ccc(O)cc2)=NN1C(=O)c1cccnc1` (centres undefined) it is 7.09.
Still for that read-out and setting: for `O=C(c1cccnc1)N1N=C(c2ccc(O)cc2)CC1c1ccc(OCc2ccccc2)cc1` (centres undefined) the value was 6.67.

A further data set concerns Candida albicans. Briefly: Antifungal activity against Candida albicans MTCC 227 after 48 hrs by broth microdilution method. The format is functional. The note with it: MTCC 227, 48 h. The method, boiled down: as §1
`O=C(c1cccnc1)N1N=C(c2ccc(O)cc2)CC1c1ccc(F)cc1` (centres undefined) yielded an MIC of 12.5 µg/mL (≈ 34.6 µM).
`COc1ccc(C2CC(c3ccc(O)cc3)=NN2C(=O)c2cccnc2)cc1OC` (centres undefined) came in with an MIC of 75 µg/mL (≈ 186 µM).
`CCc1ccccc1C1CC(c2ccc(O)cc2)=NN1C(=O)c1cccnc1` (centres undefined) yielded an MIC of 100 µg/mL (≈ 269 µM).
In turn, `O=C(c1cccnc1)N1N=C(c2ccc(O)cc2)CC1c1ccc(OCc2ccccc2)cc1` (centres undefined) returned an MIC of 3.25 µg/mL (≈ 7.23 µM).
